# High-throughput results from PubChem BioAssay.
# Most compounds without a hit are left out; they make up all but 2.7% or so of the library.
# PRMT1 FP inh = inhibitors of human PRMT1; recombinant PRMT1, activity-based probe fluorescence polarization; inhibition, % at 2.79 µM; 370,000 compounds, 1.3% hits; AID 652257;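 active = inhibition above about 21% made by adding two undisclosed values, limit read from the data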
# GSTO1 counter = counter-screen for RBBP9 inhibitors: inhibitors of human GSTO1. P78417. recombinant GSTO1, activity-based probe fluorescence polarization. inhibition, % at 5.96 µM. 300,000 compounds, 1.1% hits. AID 1974;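 active = inhibition above the campaign mean inhibition plus 3 SD, cut at about 35% in these data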;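 note: 0% = GSTO1-1 with DMSO and 100% = wells lacking GSTO1-1 enzyme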
# Target sequence (P78417 whole entry, looked up): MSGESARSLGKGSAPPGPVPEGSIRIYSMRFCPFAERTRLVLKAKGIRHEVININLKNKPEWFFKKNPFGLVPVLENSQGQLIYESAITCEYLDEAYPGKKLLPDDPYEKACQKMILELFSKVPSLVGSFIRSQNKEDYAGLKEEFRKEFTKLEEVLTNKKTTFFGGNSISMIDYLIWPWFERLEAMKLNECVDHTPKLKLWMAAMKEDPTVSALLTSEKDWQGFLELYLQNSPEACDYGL
# SIAE inh = human SIAE inhibition, primary screen. Q9HAT2. SIAE FP-Rh probe binding, fluorescence polarization. inhibition, % at 9.66 µM. 370,000 compounds, 0.69% hits;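 active = inhibition above a cutoff: mean of compounds within the control limits plus 3 SD of those, cut at about 17% in these data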;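 note: 0% = plate median of compound wells and 100% = probe without SIAE protein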
# RBBP9 inh = inhibitors of human serine hydrolase RBBP9 | 220,000 compounds, 0.2% hits | recombinant RBBP9, FP-Rh probe fluorescence polarization | AID 1515 | O75884 | inhibition, % at 7.94 µM;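 active = inhibition above the campaign mean of all tested compounds plus 3 SD, cut at about 14% in these data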;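 note: plate controls were DMSO wells with RBBP9 for no effect and wells lacking RBBP9 protein for full effect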
# Target sequence (O75884 whole entry, looked up): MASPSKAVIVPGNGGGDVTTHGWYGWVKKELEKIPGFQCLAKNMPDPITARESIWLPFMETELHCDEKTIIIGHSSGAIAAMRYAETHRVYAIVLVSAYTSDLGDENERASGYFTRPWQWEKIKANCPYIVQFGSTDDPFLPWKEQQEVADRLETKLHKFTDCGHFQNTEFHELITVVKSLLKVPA
#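 Controls: DMSO-treated enzyme wells and wells lacking RBBP9 | Material: RBBP9 protein | Technique: Fluorescence polarization | Replication: Single well per compound, no replicates | Buffer or medium: Tris-NaCl-Pluronic buffer, pH 8.0 | Timing: 30 min compound preincubation, 45 min probe labeling, 25 °C | Read-out basis: Percent inhibition from mP, scaled between DMSO and no-protein wells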
# PAD4 FP inh = inhibitors of human PAD4; inhibition, % at 6.36 µM; 330,000 compounds, 0.41% hits; Q9UM07; recombinant PAD4, RCA probe fluorescence polarization;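 active = percent inhibition above a cutoff equal to the mean of all tested compounds plus 3 SD, cut at about 15% in these data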;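 note: 0% = PAD4 with RCA probe and DMSO and 100% = probe without PAD4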
# Starred values were filed as active, the others as inactive; · = no result shown.
SMILES,PRMT1 FP inh,GSTO1 counter,SIAE inh,RBBP9 inh,PAD4 FP inh
C=CCOC(=O)c1cc(-c2ccc(/C=C3\C(=O)NC(=O)C(C#N)=C3C)o2)ccc1Cl,25*,·,5,-1,·
COc1ccc(NC(=S)Nc2ccccc2)cc1,-4,3,10,-6,0
Cc1ccccc1C(=O)N1CCC(C(=O)Nc2cccc(F)c2)CC1,-5,-3,26*,-5,-1
CCOC(=O)NNc1ccc2nonc2c1[N+](=O)[O-],·,89*,·,1,51*
COc1cccc(/C=N/Nc2nc3ccccc3[nH]2)c1OC,9,-12,7,4,-3
CC(=O)Nc1ccc(N2C(C(C)=O)=NN(c3ccccc3)C2c2cccs2)cc1 (centres undefined),1,-1,10,-2,-6
Brc1cc2c(cc1C1Nc3ccccc3C3C=CCC31)OCO2 (centres undefined),-1,2,8,0,0
O=C(NNC(=S)NC(=O)C12CC3CC(CC(C3)C1)C2)c1ccncc1,-2,-12,2,0,-6
COC(=O)C1=C(N)Oc2c(oc(CO)cc2=O)C1c1ccc(F)cc1 (centres undefined),4,-1,2,-6,1
CCOC(=O)C1=CC[C@@H](c2ccccc2)N(S(=O)(=O)c2ccc(C)cc2)[C@H]1c1ccc(C#N)cc1,-5,·,-1,·,·
COC(C(=O)N/N=C(\C)c1ccc(O)cc1)c1ccccc1 (centres undefined),-1,1,-3,·,-3
CC1CCCCC1N(C)C1CCN(C(=O)CNC(=O)/C=C/c2cccc(Cl)c2)CC1 (centres undefined),22*,-120,-1,·,1
CC(=O)OC1=C(O)C(=O)c2ccccc2C1=O,·,59*,·,·,-3
COc1ccccc1/C=C\C=N\n1c(-c2ccc(Cl)cc2Cl)n[nH]c1=S,22*,-1,1,-11,1
Cc1nc2sc(C(c3ccccc3)N3CCOCC3)c(O)n2n1 (centres undefined),0,8,4,2,-1
CC=CCn1c(SCc2ccccc2)nc2c1c(=O)[nH]c(=O)n2C,24*,·,-1,·,·
N#CC1=C(N)SC(N)=C(C#N)C1c1ccc([N+](=O)[O-])cc1,31*,1,-4,0,-6
CC(=O)Nc1c2c(nn1-c1ccccc1)CSC2,0,1,0,·,-5
COc1ccc(N=CC2=C(Nc3ccc(OC)cc3)c3c(C)nn(-c4ccccn4)c3CC2)cc1,·,84*,·,14,81*
CCNC(=O)C1(C)CCCN(Cc2ccc(-c3ccccn3)cc2)C1 (centres undefined),3,·,-2,·,·
COc1cc(OC)cc(-c2c(-c3cccs3)c3cc(Br)ccc3n2C)c1,25*,·,-7,·,-5
O=C(Nc1ccc2c(c1)OCO2)c1cc2ncc(Br)cn2n1,0,·,68*,-3,·
O=C(Nc1ccccc1SC(=O)c1ccccc1)c1ccccc1,94*,·,3,·,·
CCCCNC(=O)/C=C/c1cccs1,2,8,-4,-7,-5
O=C(O)c1cc(C(=O)O)cc(N2C(=O)c3ccccc3C2=O)c1,-1,·,-6,·,·
SMILES,PRMT1 FP inh,GSTO1 counter,SIAE inh,RBBP9 inh,PAD4 FP inh
CCOC(=O)CSc1nc2ccc(NC(C)=O)cc2s1,1,1,3,-2,1
COCc1ccc(C(=O)N2CCCC(N(C)CCc3ccc(OC)c(OC)c3)C2)s1 (centres undefined),-2,0,-6,·,-4
N=c1cc(C2(O)CCCCC2)n2c(nc3ccccc32)s1,25*,-2,2,2,-5
CCN(CC)C(=O)c1sc(N)c(C(=O)OC(C)C)c1C,8,-2,-7,-5,-8
CCOC(=O)[C@]12CCCCC/C=C\1N(Cc1ccc(OC)cc1)C(=O)[C@H]2CC(=O)NCC1CCCCC1,-1,·,4,·,·
CCCCNS(=O)(=O)c1ccc(NC(=O)c2cccs2)cc1,1,-1,-11,-8,0
Cc1ccc(C(=O)Oc2cccnc2)cc1[N+](=O)[O-],-1,1,5,-9,7
O=C1/C(=C/Nc2ccc3c(c2)OCO3)CCc2ccccc21,23*,14,5,-5,0
Cc1ccc(-c2csc(=S)[nH]2)cc1,22*,-2,4,-11,1
COc1ccc(C2CC(=O)N(C)c3ccccc3S2)cc1OC (centres undefined),6,1,-3,-5,3
Cn1c2ccc(F)cc2c2ncn(Cc3ccco3)c(=O)c21,22*,-1,6,-10,2
COc1cc2[nH]c(=S)nc(NC3CCCCCC3)c2cc1OC,1,-3,5,3,0
CN1CCN(C(=O)Cn2c(=O)oc3cc(S(=O)(=O)NCc4ccccc4)ccc32)CC1,0,12,25*,-6,-2
O=C(Nc1ccc(Br)cc1)c1ccccc1CC[N+](=O)[O-],2,0,-2,1,3
O=C(CSC1CS(=O)(=O)c2cc([N+](=O)[O-])ccc21)NNC(=O)c1ccc(Cl)cc1 (centres undefined),23*,9,6,12,2
COc1cc(NC2CCCCC2O)c2nc(-c3ccc(Cl)cc3)ccc2c1 (centres undefined),1,52*,1,0,11
O=C(COC(=O)/C=C/c1ccc(Br)o1)Nc1ccc2[nH]c(=O)[nH]c2c1,-2,-3,4,·,-5
COc1cccc(-c2noc(Cn3nc(C)c([N+](=O)[O-])c3C)n2)c1,23*,-3,2,6,1
Nn1c(SCc2ccccc2)nnc1-c1ccco1,2,0,-5,-3,1
COc1ccc(NC(=O)c2ccc(S(=O)(=O)N(C)c3ccccc3)cc2)cc1S(=O)(=O)N1CCOCC1,1,·,-34,·,·
CC(=O)Nc1ccc2[nH]c3ccccc3c2c1,-2,1,0,-5,-4
CC[n+]1c(/C=C(\C)OC)sc2ccccc21,23*,·,3,-12,·
Cc1ccc(NC(=O)CSc2n[nH]c(-c3ccccn3)n2)cc1,2,6,0,·,9
CCOC(=O)c1c2c(n(C)c1C)C(=O)C(=O)c1ccc(Br)cc1-2,0,72*,1,6,-3
COc1cc(C2Nc3cccc4cccc(c34)N2)ccc1O,7,31,54*,·,-5
